For assay [1], the species on record is Oryctolagus cuniculus. Nature of the assay: Displacement of [3H]diltiazem from rabbit skeletal muscle calcium channel. In kind it is tissue-based. As to conditions: Muscle tissue. Background: In a radioligand displacement assay an active substance lowers the binding of a labelled ligand.
Assay [2] concerns Rattus norvegicus. In words: Inhibition of […] of the rat after intravenous administration. As to conditions: read-out: ID50 (the source's name). In kind it is functional. In short, it runs like this:
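Rats given test compound intravenously. Plasma extravasation in the dura mater measured, n = 8-10. ID50 reported in mg/kg iv.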

The test system of assay [3] is Cavia porcellus. In words: Inhibition of SP- induced dermal guinea pig after peroral administration. The format is functional. As to conditions: read-out: ID50 (the source's name). In short, it runs like this: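 Guinea pigs dosed orally with antagonist, then challenged 1 h later with intradermal substance P. Vascular leakage measured as extravasation of Evans blue dye. ID50 (mg/kg po) taken from dose-response data, 5-12 animals per data point.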

The target in assay [4] is Substance-P receptor (Homo sapiens, UniProt P25103). Nature of the assay: Displacement of [125 I]-Tyr8 SP from the cloned human Tachykinin receptor 1 expressed in CHO cells. The format is cell-based.
The species named for assay [5] is Rattus norvegicus. Nature of the assay: Degradation of compound in incubations at 25 uM with normal rat liver microsomes after 15 min relative to initial concentration of 1 uM. The format is functional. In short, it runs like this:
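Incubated at 25 µM with normal rat liver microsomes; P-450 at 1.45 nM/mg microsomal protein. Sampled at 15 min, 1 h, 4 h and 24 h. Remaining substrate reported relative to an initial level of 1.0, n = 1.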
(In general: Liver microsomes are vesicles of endoplasmic reticulum, rich in cytochrome P450 enzymes.)

The species entered for assay [6] is Rattus norvegicus. Nature of the assay: Degradation of compound in incubations at 25 uM with normal rat liver microsomes after 4 hour relative to initial concentration of 1 uM. The format is functional. In short, it runs like this:
(§1)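 Each compound incubated at 25 µM with normal rat liver microsomes, P-450 at 1.45 nM/mg microsomal protein. Remaining substrate sampled at 15 min, 1 h, 4 h and 24 h and expressed relative to an initial concentration of 1.0. Single determination (n = 1).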

The species named for assay [7] is Rattus norvegicus. Nature of the assay: Degradation of compound in incubations at 25 uM with normal rat liver microsomes after 1 hour relative to initial concentration of 1 uM. The format is functional. In short, it runs like this: as §1
The species named for assay [8] is Rattus norvegicus. Nature of the assay: Degradation of compound in incubations at 25 uM with normal rat liver microsomes after 24 hour relative to initial concentration of 1 uM. In kind it is functional. In short, it runs like this:
as §1

Data on seven compounds can be found in ChEMBL document CHEMBL1129245, “N-heteroaryl-2-phenyl-3-(benzyloxy)piperidines: a novel class of potent orally active human NK1 antagonists” (J Med Chem, 1996).

Sequence of Substance-P receptor (P25103 whole entry): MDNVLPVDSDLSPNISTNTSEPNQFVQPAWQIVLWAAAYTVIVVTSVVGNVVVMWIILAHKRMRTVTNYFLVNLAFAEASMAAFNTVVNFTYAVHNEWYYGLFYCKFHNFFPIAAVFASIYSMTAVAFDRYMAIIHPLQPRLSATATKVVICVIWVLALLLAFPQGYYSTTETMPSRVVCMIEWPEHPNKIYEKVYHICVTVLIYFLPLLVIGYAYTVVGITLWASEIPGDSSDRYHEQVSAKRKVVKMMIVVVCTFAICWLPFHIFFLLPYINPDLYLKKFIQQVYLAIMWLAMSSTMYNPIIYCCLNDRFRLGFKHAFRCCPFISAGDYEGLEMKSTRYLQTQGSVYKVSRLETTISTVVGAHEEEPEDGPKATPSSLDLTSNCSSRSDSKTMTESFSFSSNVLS

`FC(F)(F)c1cc(CO[C@H]2CCCN(Cc3nc[nH]n3)[C@H]2c2ccccc2)cc(C(F)(F)F)c1`: the Binding affinity in assay [1] was above 100 µM. Besides, the ED50 in assay [2] is 0.008 mg/kg; in assay [3] it was 0.4 mg/kg.
Broadly, the IC50 is the concentration needed to halve the response being measured. Read a high IC50 as a need for much substance. The compound `FC(F)(F)c1cc(CO[C@H]2CCCN(Cc3cocn3)[C@H]2c2ccccc2)cc(C(F)(F)F)c1` yielded an IC50 in assay [4] of 1 nM. Besides, the Binding affinity in assay [1] is 23 µM. The compound further showed a Relative oncentration in assay [5] of 0.05 µM.
`FC(F)(F)c1cc(CO[C@H]2CCCN(Cc3ncc[nH]3)[C@H]2c2ccccc2)cc(C(F)(F)F)c1` yielded an IC50 in assay [4] of 0.53 nM. In assay [1], the Binding affinity is 2.06 µM.
Consider `COc1ccccc1CN[C@H]1CCCN[C@H]1c1ccccc1` [CP-99994], for which the Binding affinity in assay [1] is 4 µM. The ED50 in assay [2] is 0.052 mg/kg; in assay [3], 1.6 mg/kg.
Turning to `FC(F)(F)c1cc(CO[C@H]2CCCN(Cc3c[nH]cn3)[C@H]2c2ccccc2)cc(C(F)(F)F)c1`, the Concentration in assay [6] is 0.55 µM; in assay [7], 0.72 µM; in assay [8] it was 0.18 µM. In addition, the Binding affinity in assay [1] stood at 2.3 µM.
The compound `FC(F)(F)c1cc(CO[C@H]2CCCN(Cc3ccco3)[C@H]2c2ccccc2)cc(C(F)(F)F)c1` returned an IC50 in assay [4] of 36 nM.
Take `FC(F)(F)c1cc(CO[C@H]2CCCN(Cc3nnco3)[C@H]2c2ccccc2)cc(C(F)(F)F)c1`: the IC50 in assay [4] was 0.97 nM. For the same compound, the Binding affinity in assay [1] was determined as 10 µM.
